Test results reported in ChEMBL document CHEMBL1134050, “Phenyl benzenesulfonamides are novel and selective 5-HT6 antagonists: identification of N-(2,5-dibromo-3-fluorophenyl)-4-methoxy-3-piperazin-1-ylbenzenesulfonamide (SB-357134)” (Bioorg Med Chem Lett, 2001).

Legend:
[1] = biological target: 5-hydroxytryptamine receptor 6 (Homo sapiens, UniProt P50406); assay: Binding affinity against human 5-hydroxytryptamine 6 receptor
[2] = Plasma Clearance measured at steady-state following iv infusion at 0.6 mg/kg/h in rats; type: ADME, organism-based; design: route intravenous; conditions: rat, 0.6 mg/kg/h infusion
[3] = biological target: T1, 5-hydroxytryptamine receptor 2C (Homo sapiens, UniProt P28335); assay: Compound was evaluated for binding affinity against human cloned 5-hydroxytryptamine 2C receptor in HEK 293 cells using [3H]mesulergine as the radioligand; type: cell-based, HEK293
T1 sequence (P28335 whole entry): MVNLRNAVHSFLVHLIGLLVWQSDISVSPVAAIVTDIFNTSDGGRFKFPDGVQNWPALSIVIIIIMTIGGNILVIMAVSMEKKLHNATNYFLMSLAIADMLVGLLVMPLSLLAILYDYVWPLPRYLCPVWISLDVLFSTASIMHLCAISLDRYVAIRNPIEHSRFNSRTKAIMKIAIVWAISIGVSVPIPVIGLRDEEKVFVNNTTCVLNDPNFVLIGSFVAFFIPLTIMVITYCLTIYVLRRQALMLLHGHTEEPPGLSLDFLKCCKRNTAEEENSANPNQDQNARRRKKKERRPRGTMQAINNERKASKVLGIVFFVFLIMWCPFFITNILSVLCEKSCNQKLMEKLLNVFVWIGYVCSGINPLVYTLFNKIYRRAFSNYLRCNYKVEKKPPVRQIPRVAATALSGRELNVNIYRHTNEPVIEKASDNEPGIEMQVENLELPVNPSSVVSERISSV

D(2) dopamine receptor = D(2) dopamine receptor (Homo sapiens, UniProt P14416); assay: Compound was evaluated for binding affinity against Dopamine receptor D2 in CHO cells using [125I]iodosulpiride as the radioligand; type: cell-based
Summary of the method: (§1)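 Radioligand binding to human cloned receptors: 5-HT1A in HEK 293 cells with [3H]-8-OH-DPAT; 5-HT1B and 5-HT1E in CHO cells with [3H]-5-HT; 5-HT2B in HEK 293 cells with [3H]-5-HT; D2 and D3 in CHO cells with [125I]-iodosulpride. Values are the mean of at least two determinations, each within 0.2 log unit of the mean.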

[4] = biological target: 5-hydroxytryptamine receptor 1B (Homo sapiens, UniProt P28222); assay: Compound was evaluated for binding affinity against human cloned 5-hydroxytryptamine 1B receptor in CHO cells using [3H]5-HT as the radioligand; type: cell-based; summary of the method: as §1
[5] = biological target: T2, 5-hydroxytryptamine receptor 1A (Homo sapiens, UniProt P08908); assay: Compound was evaluated for binding affinity against human cloned 5-hydroxytryptamine 1A receptor in HEK 293 cells using [3H]8-OH-DPAT as the radioligand; type: cell-based, HEK293; summary of the method: as §1
T2 sequence (P08908 whole entry): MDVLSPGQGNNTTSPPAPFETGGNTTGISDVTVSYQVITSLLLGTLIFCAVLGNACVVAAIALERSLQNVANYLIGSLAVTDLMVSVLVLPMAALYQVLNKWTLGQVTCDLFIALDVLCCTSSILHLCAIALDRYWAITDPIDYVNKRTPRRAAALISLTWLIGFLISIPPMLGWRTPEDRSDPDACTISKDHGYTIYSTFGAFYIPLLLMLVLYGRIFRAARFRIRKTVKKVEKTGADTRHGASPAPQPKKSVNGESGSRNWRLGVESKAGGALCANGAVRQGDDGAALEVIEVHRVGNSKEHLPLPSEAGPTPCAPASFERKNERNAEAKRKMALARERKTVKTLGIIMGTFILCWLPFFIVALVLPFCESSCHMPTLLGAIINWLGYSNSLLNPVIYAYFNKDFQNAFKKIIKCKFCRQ

[6] = biological target: 5-hydroxytryptamine receptor 2B (Homo sapiens, UniProt P41595); assay: Compound was evaluated for binding affinity against human cloned 5-HT2B receptor in HEK 293 cells using [3H]5-HT as the radioligand; type: cell-based, HEK293; summary of the method: as §1
[7] = biological target: 5-hydroxytryptamine receptor 2A (Homo sapiens, UniProt P28223); assay: Compound was evaluated for binding affinity against human cloned 5-hydroxytryptamine 2A receptor in HEK 293 cells using [3H]ketanserin as the radioligand; type: cell-based, HEK293
[8] = biological target: T3, Alpha-1B adrenergic receptor (Homo sapiens, UniProt P35368); assay: Compound was evaluated for binding affinity against Alpha-1B adrenergic receptor
T3 sequence (P35368 whole entry): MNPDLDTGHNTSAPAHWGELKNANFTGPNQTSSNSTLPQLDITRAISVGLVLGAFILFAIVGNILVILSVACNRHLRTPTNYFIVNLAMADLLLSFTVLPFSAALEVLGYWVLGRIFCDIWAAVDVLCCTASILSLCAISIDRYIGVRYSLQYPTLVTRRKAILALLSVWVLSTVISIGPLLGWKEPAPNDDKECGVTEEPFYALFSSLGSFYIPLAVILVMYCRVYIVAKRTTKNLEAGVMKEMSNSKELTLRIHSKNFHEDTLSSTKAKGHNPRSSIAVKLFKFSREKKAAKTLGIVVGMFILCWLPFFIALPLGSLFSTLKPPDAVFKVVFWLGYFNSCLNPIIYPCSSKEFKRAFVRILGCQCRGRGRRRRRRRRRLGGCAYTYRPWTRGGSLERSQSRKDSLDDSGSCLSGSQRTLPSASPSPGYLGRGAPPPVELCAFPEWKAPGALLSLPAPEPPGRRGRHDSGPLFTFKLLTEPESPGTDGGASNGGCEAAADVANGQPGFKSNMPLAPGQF

Rattus norvegicus = organism: Rattus norvegicus; assay: Blood: Brain distribution ratio is determined in rat; type: ADME, organism-based
Summary of the method: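 Rats received iv infusion for 8 h, and the brain:blood ratio was taken at steady state.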

[9] = biological target: 5-hydroxytryptamine receptor 1E (Homo sapiens, UniProt P28566); assay: Compound was evaluated for binding affinity against human cloned 5-hydroxytryptamine 1E receptor in CHO cells using [3H]5-HT as the radioligand; type: cell-based; summary of the method: as §1
[10] = biological target: 5-hydroxytryptamine receptor 1D (Homo sapiens, UniProt P28221); assay: Compound was evaluated for binding affinity against human cloned 5-hydroxytryptamine 1D receptor in CHO cells using [3H]5-HT as the radioligand; type: cell-based
[11] = Bioavailability in rat (dose 3 mg/kg in 1% methylcellulose ); type: ADME, organism-based; conditions: in vivo
Summary of the method: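 Oral suspension dose of 3 mg/kg in 1% methylcellulose (v/v) aq to rats (n=3). Blood levels were measured by LC/MS/MS to derive AUC/dose and bioavailability.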

[12] = biological target: 5-hydroxytryptamine receptor 7 (Homo sapiens, UniProt P34969); assay: Compound was evaluated for binding affinity against human cloned 5-hydroxytryptamine 7 receptor in HEK 293 cells using [3H]5-CT as the radioligand (n=3); type: cell-based, HEK293
[13] = biological target: 5-hydroxytryptamine receptor 4 (Homo sapiens, UniProt Q13639); assay: Compound was evaluated for the binding affinity against human cloned 5-hydroxytryptamine 4 receptor in HeLa cells using [3H]-LSD as the radioligand; type: cell-based
[14] = biological target: T4, 5-hydroxytryptamine receptor 1F (Homo sapiens, UniProt P30939); assay: Compound was evaluated for binding affinity against human cloned 5-hydroxytryptamine 1F receptor in CHO cells using [3H]-5-HT as the radioligand; type: cell-based
T4 sequence (P30939 whole entry): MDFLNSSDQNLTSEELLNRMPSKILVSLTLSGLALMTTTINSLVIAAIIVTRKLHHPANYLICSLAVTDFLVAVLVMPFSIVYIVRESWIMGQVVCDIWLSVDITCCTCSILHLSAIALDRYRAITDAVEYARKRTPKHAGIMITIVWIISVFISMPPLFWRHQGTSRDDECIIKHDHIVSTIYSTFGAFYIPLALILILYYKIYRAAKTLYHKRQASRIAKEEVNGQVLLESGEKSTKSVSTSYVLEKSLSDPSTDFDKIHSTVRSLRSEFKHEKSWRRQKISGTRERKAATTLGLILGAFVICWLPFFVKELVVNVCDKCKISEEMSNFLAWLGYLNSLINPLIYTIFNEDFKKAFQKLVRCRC

D(3) dopamine receptor = D(3) dopamine receptor (Homo sapiens, UniProt P35462); assay: Compound was evaluated for binding affinity against Dopamine receptor D3 in CHO cells using [125I]iodosulpiride as the radioligand; type: cell-based; summary of the method: as §1
[15] = Bioavailability in rat (dose 10 mg/kg in 10% Encapsin and 2% DMSO p.o.); conditions: in vivo, po

5-hydroxytryptamine receptor 6, sequence (P50406 whole entry, the tested form may be a part): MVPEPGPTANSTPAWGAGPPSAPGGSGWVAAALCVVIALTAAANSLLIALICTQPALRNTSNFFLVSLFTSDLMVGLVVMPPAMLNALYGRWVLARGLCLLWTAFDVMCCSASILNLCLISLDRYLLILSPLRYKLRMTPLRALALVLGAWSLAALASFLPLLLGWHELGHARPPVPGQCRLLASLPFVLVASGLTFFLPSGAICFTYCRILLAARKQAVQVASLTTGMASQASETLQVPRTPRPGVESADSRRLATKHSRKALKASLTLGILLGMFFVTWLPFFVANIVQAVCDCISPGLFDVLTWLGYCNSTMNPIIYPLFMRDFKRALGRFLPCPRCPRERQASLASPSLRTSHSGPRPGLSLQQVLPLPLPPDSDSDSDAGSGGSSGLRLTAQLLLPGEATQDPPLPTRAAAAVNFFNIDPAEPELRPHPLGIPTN
5-hydroxytryptamine receptor 2B, sequence (P41595 whole entry): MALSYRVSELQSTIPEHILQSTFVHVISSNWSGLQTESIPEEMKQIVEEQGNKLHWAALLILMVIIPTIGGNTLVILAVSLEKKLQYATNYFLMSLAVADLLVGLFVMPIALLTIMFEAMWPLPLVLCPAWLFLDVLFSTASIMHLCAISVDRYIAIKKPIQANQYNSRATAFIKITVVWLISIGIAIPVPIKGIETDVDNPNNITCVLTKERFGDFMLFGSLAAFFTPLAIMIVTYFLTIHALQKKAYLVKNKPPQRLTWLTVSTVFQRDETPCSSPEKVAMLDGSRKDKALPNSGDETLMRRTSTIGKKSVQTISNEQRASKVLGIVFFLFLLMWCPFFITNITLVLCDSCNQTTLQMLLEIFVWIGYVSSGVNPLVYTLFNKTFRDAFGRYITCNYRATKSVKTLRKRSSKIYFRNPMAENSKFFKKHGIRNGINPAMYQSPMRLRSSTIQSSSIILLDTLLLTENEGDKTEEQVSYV
D(3) dopamine receptor, sequence (P35462 whole entry): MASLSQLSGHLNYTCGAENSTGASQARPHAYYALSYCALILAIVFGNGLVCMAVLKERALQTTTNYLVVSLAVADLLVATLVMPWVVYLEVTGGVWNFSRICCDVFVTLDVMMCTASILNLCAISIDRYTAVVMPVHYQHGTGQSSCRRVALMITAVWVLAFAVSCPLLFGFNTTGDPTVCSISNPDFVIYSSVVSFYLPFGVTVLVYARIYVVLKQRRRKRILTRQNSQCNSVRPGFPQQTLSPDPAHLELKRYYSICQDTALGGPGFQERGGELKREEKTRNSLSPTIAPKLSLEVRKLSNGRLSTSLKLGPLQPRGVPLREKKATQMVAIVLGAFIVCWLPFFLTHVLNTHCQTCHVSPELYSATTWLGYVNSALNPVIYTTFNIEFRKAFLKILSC
5-hydroxytryptamine receptor 4, sequence (Q13639 whole entry): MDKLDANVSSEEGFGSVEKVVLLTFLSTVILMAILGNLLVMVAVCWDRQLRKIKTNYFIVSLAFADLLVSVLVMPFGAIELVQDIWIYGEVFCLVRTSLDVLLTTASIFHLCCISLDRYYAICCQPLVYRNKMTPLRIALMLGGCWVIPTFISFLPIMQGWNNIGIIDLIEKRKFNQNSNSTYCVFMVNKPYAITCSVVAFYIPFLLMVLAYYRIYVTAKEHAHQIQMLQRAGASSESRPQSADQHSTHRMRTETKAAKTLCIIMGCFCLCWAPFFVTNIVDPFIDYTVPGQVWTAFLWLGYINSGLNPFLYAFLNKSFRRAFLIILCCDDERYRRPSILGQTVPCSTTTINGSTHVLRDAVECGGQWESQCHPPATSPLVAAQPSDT
5-hydroxytryptamine receptor 7, sequence (P34969 whole entry): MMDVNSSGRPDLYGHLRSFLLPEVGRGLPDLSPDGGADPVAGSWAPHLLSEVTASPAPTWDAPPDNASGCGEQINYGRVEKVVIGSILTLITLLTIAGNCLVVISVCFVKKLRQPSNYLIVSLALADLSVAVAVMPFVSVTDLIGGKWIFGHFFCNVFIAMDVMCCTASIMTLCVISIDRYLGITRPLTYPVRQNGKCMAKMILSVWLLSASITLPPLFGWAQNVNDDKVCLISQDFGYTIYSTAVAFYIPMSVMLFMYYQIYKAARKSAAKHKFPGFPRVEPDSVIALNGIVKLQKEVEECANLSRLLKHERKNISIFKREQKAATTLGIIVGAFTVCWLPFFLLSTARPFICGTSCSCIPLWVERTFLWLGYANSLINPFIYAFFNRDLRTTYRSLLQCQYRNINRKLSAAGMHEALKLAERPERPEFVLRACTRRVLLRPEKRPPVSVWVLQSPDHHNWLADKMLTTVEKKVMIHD
5-hydroxytryptamine receptor 2A, sequence (P28223 whole entry): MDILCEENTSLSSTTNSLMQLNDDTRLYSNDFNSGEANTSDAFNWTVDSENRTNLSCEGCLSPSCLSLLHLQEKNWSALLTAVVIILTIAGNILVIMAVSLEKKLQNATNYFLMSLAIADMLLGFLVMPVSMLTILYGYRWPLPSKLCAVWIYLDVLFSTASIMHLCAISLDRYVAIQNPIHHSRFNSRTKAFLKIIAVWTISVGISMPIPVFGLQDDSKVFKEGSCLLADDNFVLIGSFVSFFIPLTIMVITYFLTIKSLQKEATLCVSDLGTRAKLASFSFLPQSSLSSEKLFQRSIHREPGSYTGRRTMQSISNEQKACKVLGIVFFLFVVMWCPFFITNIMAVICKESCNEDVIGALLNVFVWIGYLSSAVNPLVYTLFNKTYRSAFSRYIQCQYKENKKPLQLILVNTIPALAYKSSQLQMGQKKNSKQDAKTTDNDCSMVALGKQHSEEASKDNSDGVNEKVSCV
5-hydroxytryptamine receptor 1B, sequence (P28222 whole entry): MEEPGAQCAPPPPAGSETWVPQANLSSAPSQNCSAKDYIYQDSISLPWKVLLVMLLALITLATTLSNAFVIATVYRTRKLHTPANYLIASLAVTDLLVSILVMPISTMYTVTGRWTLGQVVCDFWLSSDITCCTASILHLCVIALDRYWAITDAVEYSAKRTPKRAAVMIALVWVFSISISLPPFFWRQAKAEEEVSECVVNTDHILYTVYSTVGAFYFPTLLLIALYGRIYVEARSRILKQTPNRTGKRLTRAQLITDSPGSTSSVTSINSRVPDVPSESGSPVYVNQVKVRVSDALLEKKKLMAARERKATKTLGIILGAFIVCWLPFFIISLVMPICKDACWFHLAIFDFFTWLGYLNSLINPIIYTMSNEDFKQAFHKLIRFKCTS
D(2) dopamine receptor, sequence (P14416 whole entry): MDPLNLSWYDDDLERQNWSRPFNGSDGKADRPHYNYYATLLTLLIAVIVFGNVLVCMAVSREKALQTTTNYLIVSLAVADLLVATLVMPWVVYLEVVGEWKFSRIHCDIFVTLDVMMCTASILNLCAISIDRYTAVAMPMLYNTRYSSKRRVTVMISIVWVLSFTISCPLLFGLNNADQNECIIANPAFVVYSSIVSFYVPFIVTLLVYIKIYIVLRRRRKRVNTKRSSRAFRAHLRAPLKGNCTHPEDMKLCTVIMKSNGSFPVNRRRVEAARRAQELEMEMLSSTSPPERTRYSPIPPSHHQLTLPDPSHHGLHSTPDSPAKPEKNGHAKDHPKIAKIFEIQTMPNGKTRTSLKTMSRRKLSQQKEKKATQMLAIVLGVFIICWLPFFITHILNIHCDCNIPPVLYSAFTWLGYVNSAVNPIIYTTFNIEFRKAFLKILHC
5-hydroxytryptamine receptor 1E, sequence (P28566 whole entry): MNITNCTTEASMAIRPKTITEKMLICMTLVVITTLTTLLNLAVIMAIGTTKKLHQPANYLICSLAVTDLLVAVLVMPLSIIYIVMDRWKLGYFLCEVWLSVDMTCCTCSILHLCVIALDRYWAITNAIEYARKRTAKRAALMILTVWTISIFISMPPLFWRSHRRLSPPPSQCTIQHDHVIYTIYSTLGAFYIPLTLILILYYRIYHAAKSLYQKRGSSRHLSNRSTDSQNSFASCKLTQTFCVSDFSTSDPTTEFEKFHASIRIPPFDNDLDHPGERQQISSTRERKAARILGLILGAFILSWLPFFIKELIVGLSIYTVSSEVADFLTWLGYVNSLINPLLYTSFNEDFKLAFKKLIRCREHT
5-hydroxytryptamine receptor 1D, sequence (P28221 whole entry): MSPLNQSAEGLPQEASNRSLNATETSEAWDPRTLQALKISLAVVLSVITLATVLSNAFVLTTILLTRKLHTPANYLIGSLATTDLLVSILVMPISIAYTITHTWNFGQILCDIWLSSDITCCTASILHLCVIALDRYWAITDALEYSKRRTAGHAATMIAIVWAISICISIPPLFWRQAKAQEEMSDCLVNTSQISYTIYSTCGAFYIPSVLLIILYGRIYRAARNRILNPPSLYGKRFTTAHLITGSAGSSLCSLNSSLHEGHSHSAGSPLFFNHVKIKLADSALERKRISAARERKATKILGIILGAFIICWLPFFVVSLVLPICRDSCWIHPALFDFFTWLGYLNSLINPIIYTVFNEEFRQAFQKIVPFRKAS

In the case of `COc1ccc(C(F)(F)F)cc1NS(=O)(=O)c1ccc(OC)c(N2CCNCC2)c1`, the Ki [1] is reported as 3.98 nM.

`COc1ccc(S(=O)(=O)Nc2ccc(I)cc2)cc1N1CCNCC1` gave a Ki [1] of 2 nM.

Work on `COc1ccc(S(=O)(=O)N2CCc3cccc(Cl)c3C2)cc1N1CCNCC1` yielded a clearance [2] of 83 mL/min/kg.

Work on `COc1ccc(S(=O)(=O)Nc2cc(Cl)c(Cl)cc2Cl)cc1N1CCNCC1` yielded a Ki [1] of 5.01 nM.

In the case of `COc1ccc(S(=O)(=O)N2CCc3cc(I)ccc32)cc1N1CCNCC1`, the Ki [1] is reported as 3.98 nM.

Compound `COc1ccc(S(=O)(=O)N2CCc3c(Cl)ccc(Cl)c3C2)cc1N1CCNCC1` has a clearance [2] of 76 mL/min/kg.

Work on `COc1ccc(S(=O)(=O)Nc2cc(Cl)cc(Cl)c2Cl)cc1N1CCNCC1` yielded a Ki [3] of 1000 nM, a Ki (D(2) dopamine receptor) greater than 10000 nM and a Ki [4] greater than 10000 nM. The Ki [5] was 3980 nM, the clearance [2] was 2 mL/min/kg and the Ki [6] was 2000 nM. It also gave a Ki [7] greater than 10000 nM, a Ki [8] greater than 3980 nM and a Distribution ratio (Rattus norvegicus) of 0.02. The Ki [9] was greater than 10000 nM, the Ki [10] was greater than 3160 nM and the bioavailability [11] was greater than 80%. It also gave a Ki [12] of 2 nM, a Ki [13] greater than 10000 nM and a Ki [1] of 2 nM. It also gave a Ki [14] greater than 10000 nM and a Ki (D(3) dopamine receptor) greater than 3980 nM.

With `COc1ccc(S(=O)(=O)Nc2cc(F)cc(F)c2Cl)cc1N1CCNCC1` the Ki [1] was 31.6 nM.

`COc1ccc(S(=O)(=O)Nc2ccc(Cl)cc2C(F)(F)F)cc1N1CCNCC1` showed a Ki [1] of 25.1 nM.

Work on `COc1ccc(S(=O)(=O)Nc2cccc(I)c2)cc1N1CCNCC1` yielded a clearance [2] of 58 mL/min/kg, a Distribution ratio (Rattus norvegicus) of 0.13 and a Ki [1] of 0.501 nM.

For `COc1ccc(S(=O)(=O)Nc2cc(Cl)cc(Br)c2Cl)cc1N1CCNCC1`, the Ki [1] was 2 nM.

`COc1ccc(S(=O)(=O)Nc2c(F)cc(Br)cc2F)cc1N1CCNCC1` gave a Ki [1] of 158 nM.

Work on `COc1ccc(S(=O)(=O)Nc2cc(Br)cc(Br)c2F)cc1N1CCNCC1` yielded a Ki [1] of 2.51 nM.

In the case of `COc1ccc(S(=O)(=O)Nc2cccc(Cl)c2)cc1N1CCNCC1`, the Ki [1] is reported as 1.26 nM.

Work on `COc1ccc(S(=O)(=O)Nc2cc(Br)cc(Cl)c2Cl)cc1N1CCNCC1` yielded a Ki [1] of 3.98 nM.

Compound `COc1ccc(S(=O)(=O)Nc2ccc(C)cc2Br)cc1N1CCNCC1` has a Ki [1] of 7.94 nM.

Compound `COc1ccc(S(=O)(=O)N2CCCc3ccc(Br)cc32)cc1N1CCNCC1` has a Ki [1] of 0.316 nM.

Compound `COc1ccc(S(=O)(=O)N2CCc3ccc(I)cc32)cc1N1CCNCC1` has a Ki [3] of 631 nM, a Ki (D(2) dopamine receptor) of 2510 nM and a Ki [4] of 1260 nM. The Ki [5] was 501 nM, the Ki [6] was 631 nM and the Ki [7] was greater than 3980 nM. The Ki [8] was 1000 nM, the Ki [9] was greater than 10000 nM and the Ki [10] was 200 nM. The Ki [12] was 0.316 nM, the Ki [13] was 3980 nM and the Ki [1] was 0.316 nM. It also gave a Ki [14] greater than 7940 nM and a Ki (D(3) dopamine receptor) of 1000 nM.

`COc1ccc(NS(=O)(=O)c2sc3ccc(Cl)cc3c2C)cc1N1CCNCC1` showed a clearance [2] of 8 mL/min/kg and a bioavailability [15] of 82%.
